For 58 molecules, activity change, negative = cytotoxicity results are on record in PubChem BioAssay AID588830 (Broad Institute, 2011).

Active and inactive are the calls of the source.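 The calls were made as follows: active = fitted IC50 for falling signal at or below ten times the top tested dose; inconclusive = flat fit with 30 to 70% signal loss, or poor fit; inactive = the rest.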

One assay can be described thus: ATP-based viability of SR-BI CHO cells – cell-based, CellTiter-Glo luminescence, 3 h, dry powder, cytotoxicity control for SR-BI HDL uptake inhibitor project, dose response (AID 588830). Conditions: ldlA[mSR-BI] CHO cells viability, CellTiter-Glo ATP, 3 h; at 30 µM (top of the series). In outline: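 Test system – ldlA[mSR-BI] cells, scavenger receptor B1-expressing line · Buffer or medium – PSG and 10% FCS in Ham's F12 · Compound dosing – 8-concentration series per compound, added by pin transfer · Times – 3 h at 37 °C, then 10 min with reagent · Measured by – luminescence of cellular ATP via Cell Titer Glo reagent · Measure – cytotoxicity IC50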
On the technique in general: ATP-based viability assays read luminescence as a measure of living cells.
As to `C[C@H]1CN([C@@H](C)CO)C(=O)c2cc(NC(=O)Cc3cn(C)c4ccccc34)ccc2O[C@H]1CN(C)S(=O)(=O)c1ccc(F)cc1`, the activity change, negative = cytotoxicity is -1.92% (inactive).

The assay is the same for the next values; noted with them: ldlA[mSR-BI] CHO cells viability, CellTiter-Glo ATP, 3 h; at 35 µM (top of the series).
Take `C[C@H](CO)N1C[C@H](C)[C@H](CN(C)S(=O)(=O)c2ccc(F)cc2)Oc2ccc(NS(C)(=O)=O)cc2C1=O`: the activity change, negative = cytotoxicity was -6.43% (inactive). Same read-out and setting: with `CCc1sc(N2C(=O)C3C4CCC(C4=C(C)C)C3C2=O)nc1-c1ccccc1` (stereo not drawn) the figure was -2.48% (inactive); with `C[C@H]1CN([C@@H](C)CO)C(=O)c2cccc(NC(=O)Nc3ccccc3)c2O[C@@H]1CN(C)Cc1ccc(Cl)c(Cl)c1`, -15.5% (inactive). In the case of `O=C(Nc1ccc(-c2nc3cc(NC(=O)c4ccccc4[N+](=O)[O-])ccc3o2)cc1)c1ccccc1[N+](=O)[O-]`, the activity change, negative = cytotoxicity was 1.25% (inactive). As for `O=C(Nc1ccccc1)c1ccccc1NS(=O)(=O)c1ccc(Cl)cc1`, the activity change, negative = cytotoxicity is -7.39% (inactive). On the same count and under the same terms, with `COC(=O)c1cn(C(=O)c2cccc3ccccc23)c2ccccc12` the figure was -13.3% (inactive); with `Cc1cc(C)n(CC(=O)NC2CCCc3c2cnn3-c2ccc(C)c(C)c2)n1` (stereo not drawn), -4.16% (inactive). Regarding `C[C@H]1CN([C@@H](C)CO)C(=O)c2cccc(N(C)C)c2O[C@@H]1CN(C)Cc1ccc(Cl)c(Cl)c1`, the activity change, negative = cytotoxicity is -3.41% (inactive).

In the case of `C[C@H]1CN([C@@H](C)CO)C(=O)c2cc(NC(=O)Cc3cn(C)c4ccccc34)ccc2O[C@@H]1CN(C)S(=O)(=O)c1ccc(F)cc1`, the activity change, negative = cytotoxicity was 1.18% (inactive). The same measure, in the same setting: with `O=C(Nc1ccc(-c2nc3cc(NC(=O)c4ccc(NC(=O)c5cccc6ccccc56)cc4)ccc3[nH]2)cc1)c1ccc(NC(=O)c2cccc3ccccc23)cc1` the figure was 2.1% (inactive); with `C[C@H]1CN([C@@H](C)CO)C(=O)c2cccc(NC(=O)Nc3ccccc3)c2O[C@@H]1CN(C)Cc1ccccc1`, 0.984% (inactive); with `N#Cc1sc2nc(C3CC3)cc(-c3ccc(Cl)cc3)c2c1N`, -7.15% (inactive). For the molecule `CC(C)OCCCNC(=O)c1ccc(C2SCC(=O)N2Cc2ccco2)cc1` (stereo not drawn), the activity change, negative = cytotoxicity is -4.74% (inactive). For the molecule `CCOC(=O)N1CCC(NC(=O)c2ccc3c(c2)N(Cc2ccc(F)cc2)CCS3)CC1`, the activity change, negative = cytotoxicity is -4.76% (inactive). Regarding `O=C(Nc1ccc(Cl)cc1C(=O)c1ccc(Cl)cc1)c1cc(Br)ccc1NS(=O)(=O)c1ccc(Cl)cc1`, the activity change, negative = cytotoxicity is -10% (inactive).

For the molecule `C[C@H]1CN([C@@H](C)CO)C(=O)c2cc(NC(=O)Nc3ccccc3)ccc2O[C@@H]1CN(C)Cc1ccc(Cl)c(Cl)c1`, the activity change, negative = cytotoxicity is -3.67% (inactive). Turning to `C[C@@H]1CN([C@H](C)CO)C(=O)c2cc(NC(=O)Cc3cn(C)c4ccccc34)ccc2O[C@H]1CN(C)S(C)(=O)=O`, the activity change, negative = cytotoxicity was 3.58% (inactive). On the same count and under the same terms, the figure for `C[C@H]1CN([C@@H](C)CO)C(=O)c2cccc(NS(C)(=O)=O)c2O[C@@H]1CN(C)Cc1ccc(Cl)c(Cl)c1` is 1.6% (inactive).

Regarding `CNC[C@@H]1Oc2ccc(NC(=O)Cc3cn(C)c4ccccc34)cc2C(=O)N([C@H](C)CO)C[C@H]1C`, the activity change, negative = cytotoxicity was -4.04% (inactive). `O=C(Nc1ccc(-c2nc3ccc(NC(=O)c4ccccc4[N+](=O)[O-])cc3[nH]2)cc1)c1ccccc1[N+](=O)[O-]`: the activity change, negative = cytotoxicity was 6.32% (inactive). Same read-out and setting: with `C[C@@H]1CN([C@@H](C)CO)C(=O)c2cc(NC(=O)Cc3cn(C)c4ccccc34)ccc2O[C@@H]1CN(C)S(=O)(=O)c1ccc(F)cc1` the figure was 2.84% (inactive). Same read-out and setting: the figure for `CC(C)NC(=O)Nc1cccc2c1O[C@H](CN(C)Cc1ccc(Cl)c(Cl)c1)[C@@H](C)CN([C@@H](C)CO)C2=O` is 3.31% (inactive); for `CCOC(=O)Nc1cccc(NC(=O)c2cc(OC)cc(OC)c2)c1` it is -7.68% (inactive). The same measure, in the same setting: the figure for `C[C@H]1CN([C@@H](C)CO)C(=O)c2cccc(NC(=O)Nc3ccc(F)cc3)c2O[C@@H]1CN(C)Cc1ccc(Cl)c(Cl)c1` is -26.7% (inactive). On to `COc1ccc(-c2nnn(CC(=O)N(C3CCCCC3)C(C)C(=O)NC3CCCC3)n2)cc1OC` (stereo not drawn), for which the activity change, negative = cytotoxicity is -4.74% (inactive). The same measure, in the same setting: the figure for `C[C@H](CO)N1C[C@H](C)[C@H](CN(C)S(=O)(=O)c2ccc(F)cc2)Oc2ccc(NC(=O)CCC(F)(F)F)cc2C1=O` is -1.99% (inactive).

For `C[C@@H]1CN([C@H](C)CO)C(=O)c2cc(NC(=O)Cc3cn(C)c4ccccc34)ccc2O[C@H]1CN(C)S(=O)(=O)c1ccc(Cl)cc1`, the activity change, negative = cytotoxicity is -0.219% (inactive). Same read-out and setting: the figure for `O=C(Nc1ccc(-c2nc3ccc(NC(=O)c4ccc(Cl)cc4)cc3[nH]2)cc1)c1ccc(Cl)cc1` is 3.4% (inactive); for `CCc1cc2cc3c(cc2nc1SCC(=O)OC(C)C)OCO3` it is -2% (inactive). `O=C(Nc1ccc(-c2nc3cc(NC(=O)c4ccccc4Cl)ccc3o2)cc1)c1ccccc1Cl`: the activity change, negative = cytotoxicity is 11.9% (inactive).

As for `O=C(Nc1ccccc1Cl)c1ccccc1NS(=O)(=O)c1ccccc1`, the activity change, negative = cytotoxicity was -1.11% (inactive).

On to `C[C@H](CO)N1C[C@H](C)[C@H](CN(C)S(=O)(=O)c2ccc(F)cc2)Oc2ccc(NC(=O)Cc3ccccc3)cc2C1=O`, for which the activity change, negative = cytotoxicity was -1.65% (inactive).

On to `C[C@H]1CN([C@@H](C)CO)C(=O)c2cccc(NC(=O)Nc3ccccc3)c2O[C@@H]1CN(C)S(C)(=O)=O`, for which the activity change, negative = cytotoxicity is -1.01% (inactive). Still for that read-out and setting: with `Cc1ccccc1NC(=O)NCC1CCN(c2ccc(S(=O)(=O)N3CCOCC3)cc2)CC1` the figure was -8.7% (inactive); with `O=C(Nc1cc(C(F)(F)F)ccc1Cl)c1ccccc1NS(=O)(=O)c1ccc(Cl)cc1`, -7.07% (inactive); with `CCn1c(COc2c(C)cccc2C)nnc1SCC(=O)N1CCN(c2ccccc2)CC1`, -9.72% (inactive). The same measure, in the same setting: with `Nc1ccc(C(=O)Nc2ccc(-c3nc4ccc(NC(=O)c5ccc(N)cc5)cc4[nH]3)cc2)cc1` the figure was 7.17% (inactive); with `C[C@@H]1CN([C@H](C)CO)C(=O)c2cc(NC(=O)Cc3cn(C)c4ccccc34)ccc2O[C@H]1CN(C)S(=O)(=O)c1ccc(F)cc1`, 1.06% (inactive); with `C[C@H](CO)N1C[C@H](C)[C@H](CN(C)S(=O)(=O)c2ccc(F)cc2)Oc2ccc(NC(=O)Cc3cn(C)c4ccccc34)cc2C1=O`, -10% (inactive). Consider `O=C(Nc1cc(Cl)ccc1Cl)c1cc(Br)ccc1NS(=O)(=O)c1ccc(Cl)c([N+](=O)[O-])c1`, for which the activity change, negative = cytotoxicity is -11.2% (inactive).

For the molecule `C[C@@H]1CN([C@@H](C)CO)C(=O)c2cc(NC(=O)Cc3cn(C)c4ccccc34)ccc2O[C@H]1CN(C)S(=O)(=O)c1ccc(F)cc1`, the activity change, negative = cytotoxicity was -8.52% (inactive). The same measure, in the same setting: the figure for `COc1cccc(-c2csc(N3CCN(C(=S)Nc4cccc(Cl)c4)CC3)n2)c1` is -9.99% (inactive). Same read-out and setting: with `C[C@H](CO)N1C[C@H](C)[C@@H](CN(C)S(=O)(=O)c2ccc(F)cc2)Oc2ccc(NC(=O)Cc3cn(C)c4ccccc34)cc2C1=O` the figure was -0.528% (inactive). Same read-out and setting: with `C[C@@H]1CN([C@H](C)CO)C(=O)Cc2cc(NC(=O)Cc3cn(C)c4ccccc34)ccc2O[C@H]1CN(C)S(=O)(=O)c1ccc(F)cc1` the figure was 1.4% (inactive); with `Cc1cc(SC(C)C(=O)Nc2ncc(Cl)cc2Cl)nc2ccccc12` (stereo not drawn), -10.7% (inactive). On to `COc1ccc(OC)c(CCNC(=O)c2ccc3c(c2)N(Cc2ccc(F)cc2)CCS3)c1`, for which the activity change, negative = cytotoxicity was -5.33% (inactive). Regarding `CCC(=O)N1CCc2cc(-c3csc(NC(=O)c4ccco4)n3)ccc21`, the activity change, negative = cytotoxicity was -8.77% (inactive).

Turning to `CC(OC(=O)c1cccc(NS(C)(=O)=O)c1)C(=O)Nc1ccc(N2CCOCC2)cc1` (stereo not drawn), the activity change, negative = cytotoxicity is -7.82% (inactive). The same measure, in the same setting: the figure for `C[C@H]1CN([C@@H](C)CO)C(=O)c2cccc(NC(=O)Nc3ccccc3)c2O[C@@H]1CN(C)C` is -1.76% (inactive); for `C[C@@H]1CN([C@H](C)CO)C(=O)c2cc(NC(=O)Cc3cn(C)c4ccccc34)ccc2O[C@H]1CN(C)C(=O)Nc1ccc(F)cc1` it is 4.57% (inactive); for `C[C@@H]1CN([C@H](C)CO)C(=O)c2cc(NC(=O)Cc3cn(C)c4ccccc34)ccc2O[C@@H]1CN(C)S(=O)(=O)c1ccc(F)cc1` it is 2.73% (inactive). The same measure, in the same setting: the figure for `C[C@@H]1CN([C@H](C)CO)C(=O)c2cc(NC(=O)Cc3cn(C)c4ccccc34)ccc2O[C@H]1CN(C)S(=O)(=O)c1ccccc1` is 1.08% (inactive). On the same count and under the same terms, with `Cc1cc(C)c2c(c1)NC(c1cc3c(cc1Br)OCO3)C1CC=CC21` (stereo not drawn) the figure was -9.46% (inactive).

`COc1ccc([C@H]2CC(=O)C=C(c3cccc4c3sc3ccccc34)C2)cc1OC`: the activity change, negative = cytotoxicity was -5.27% (inactive). Turning to `CC(C)(C)NC(=O)N1CCN(c2ncccc2C(F)(F)F)CC1`, the activity change, negative = cytotoxicity was -3.5% (inactive). For `O=C(Nc1cccc(NC(=O)c2cc([N+](=O)[O-])ccc2Cl)n1)c1cc([N+](=O)[O-])ccc1Cl`, the activity change, negative = cytotoxicity was -7.2% (inactive).

Still in this assay, the particulars now being: ldlA[mSR-BI] CHO cells viability, CellTiter-Glo ATP, 3 h; at 68 µM (top of the series).
As to `CCOc1ccc(NC(=O)CN2CCN(CC(=O)Nc3cc(OC)cc(OC)c3)CC2)cc1`, the activity change, negative = cytotoxicity was -11.7% (inactive).
